Source: ChEMBL document CHEMBL2034857, “Discovery of the macrocycle (9E)-15-(2-(pyrrolidin-1-yl)ethoxy)-7,12,25-trioxa-19,21,24-triaza-tetracyclo[18.3.1.1(2,5).1(14,18)]hexacosa-1(24),2,4,9,14(26),15,17,20,22-nonaene (SB1578), a potent inhibitor of janus kinase 2/fms-like tyrosine kinase-3 (JAK2/FLT3) for the treatment of rheumatoid …” (J Med Chem, 2012)

What was measured:
[1] = Tmax in rhesus monkey at 20 mg/kg, po; format: ADME, organism-based, Macaca mulatta; parameters: dose 20 mg/kg, route oral; conditions: in vivo
In short: (§1)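 Single oral dose by gavage as suspension in 0.5% methylcellulose/0.1% Tween 80 (mouse, rat, monkey) or in gelatin capsules (dog). Serial blood samples taken from 0 to 24 h into K3EDTA tubes; plasma stored at −70 °C until analysis. Parameters derived by noncompartmental methods. Rat, dog and monkey n = 3; mouse values estimated from mean concentration-time data, n = 3 mice per time point.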

[2] = Terminal half life in rhesus monkey at 20 mg/kg, po; format: ADME, organism-based, Macaca mulatta; parameters: dose 20 mg/kg, route oral; conditions: in vivo, read-out: beta t1/2 (converted); in short: as §1
[3] = Cmax in Wistar rat at 50 mg/kg, po; format: ADME, organism-based; parameters: dose 50 mg/kg, route oral; conditions: in vivo
In short: (§2)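 Single oral gavage at 50 (mouse, rat), 5 (dog) or 20 (monkey) mg/kg; rodents and monkeys received suspensions in 0.5% methylcellulose/0.1% Tween 80, dogs gelatin capsules. Serial blood taken 0–24 h into K3EDTA, plasma stored at −70 °C. Parameters estimated by noncompartmental analysis, n = 3 per species (mouse values from mean concentration–time data, 3 mice per time point).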

[4] = molecular target: Tyrosine-protein kinase JAK2 (Homo sapiens, UniProt O60674); assay: Inhibition of recombinant JAK2 using poly(Glu,Ala,Tyr) as substrate after 2 hrs by luminometric assay
[5] = Terminal half life in beagle dog at 5 mg/kg, po; format: ADME, organism-based, Canis lupus familiaris; parameters: dose 5 mg/kg, route oral; conditions: in vivo, read-out: beta t1/2 (converted); in short: as §1
[6] = molecular target: Tyrosine-protein kinase JAK1 (Homo sapiens, UniProt P23458); assay: Inhibition of recombinant JAK1 using poly(Glu,Ala,Tyr) as substrate after 2 hrs by luminometric assay
[7] = molecular target: Cyclin-dependent kinase 9 (Homo sapiens, UniProt P50750); assay: Inhibition of CDK9
Mus musculus = assay: Antiarthritic activity in B10/R3 mouse immunized with bovine type2 collagen in Freund's complete adjuvant assessed as inhibition of increase in clinical arthritic scores at 105 mg/kg, po administered bid for 10 days measured for 10 days; format: functional; conditions: B10/R3, 240 h
[8] = Half life in dog liver microsomes at 5 uM; format: ADME, Canis lupus familiaris, Microsome
In short: (§3)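 Compound at 5 μM with human, mouse or dog microsomes at 0.87 mg/mL, or rat and monkey microsomes at 1 mg/mL, in 50 mM potassium phosphate pH 7.4 with NADPH regenerating system at 37 °C.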

[9] = AUC (0 to infinity) in BALB/c nude mouse at 50 mg/kg, po; format: ADME, organism-based; parameters: time infinity, dose 50 mg/kg, route oral; conditions: plasma; in short: as §2
BaF3 = assay: Antiproliferative activity against mouse BAF3 cells expressing JAK2 V617F mutant after 48 hrs by luciferase reporter gene assay; format: functional; conditions: BaF3, 48 h
[10] = Tmax in beagle dog at 5 mg/kg, po; format: ADME, organism-based, Canis lupus familiaris; parameters: dose 5 mg/kg, route oral; conditions: in vivo; in short: as §1
[11] = AUC (0 to infinity) in rhesus monkey at 20 mg/kg, po; format: ADME, organism-based, Macaca mulatta; parameters: time infinity, dose 20 mg/kg, route oral; conditions: plasma; in short: as §2
[12] = Half life in rhesus monkey live microsomes at 5 uM; format: ADME, Macaca mulatta; conditions: liver microsomes; in short: as §3
[13] = Oral bioavailability in Wistar rat at 50 mg/kg; format: ADME, organism-based; conditions: in vivo; in short: as §2
Cytochrome P450 2D6 = Cytochrome P450 2D6 (Homo sapiens, UniProt P10635); assay: Inhibition of CYP2D6 in human liver microsomes using dextromethorphan as substrate by LC-MS/MS analysis; format: ADME, Microsome
Cytochrome P450 2C9 = Cytochrome P450 2C9 (Homo sapiens, UniProt P11712); assay: Inhibition of CYP2C9 in human liver microsomes using diclofenac as substrate by LC-MS/MS analysis; format: ADME, Microsome
[14] = Cmax in beagle dog at 5 mg/kg, po; format: ADME, organism-based, Canis lupus familiaris; parameters: dose 5 mg/kg, route oral; conditions: in vivo; in short: as §2
[15] = AUC (0 to infinity) in Wistar rat at 50 mg/kg, po; format: ADME, organism-based; parameters: dose 50 mg/kg, route oral, time infinity; conditions: plasma; in short: as §2
[16] = molecular target: T1, Tyrosine-protein kinase JAK3 (Homo sapiens, UniProt P52333); assay: Inhibition of recombinant JAK3 using poly(Glu,Ala,Tyr) as substrate after 2 hrs by luminometric assay
T1 sequence (P52333 whole entry): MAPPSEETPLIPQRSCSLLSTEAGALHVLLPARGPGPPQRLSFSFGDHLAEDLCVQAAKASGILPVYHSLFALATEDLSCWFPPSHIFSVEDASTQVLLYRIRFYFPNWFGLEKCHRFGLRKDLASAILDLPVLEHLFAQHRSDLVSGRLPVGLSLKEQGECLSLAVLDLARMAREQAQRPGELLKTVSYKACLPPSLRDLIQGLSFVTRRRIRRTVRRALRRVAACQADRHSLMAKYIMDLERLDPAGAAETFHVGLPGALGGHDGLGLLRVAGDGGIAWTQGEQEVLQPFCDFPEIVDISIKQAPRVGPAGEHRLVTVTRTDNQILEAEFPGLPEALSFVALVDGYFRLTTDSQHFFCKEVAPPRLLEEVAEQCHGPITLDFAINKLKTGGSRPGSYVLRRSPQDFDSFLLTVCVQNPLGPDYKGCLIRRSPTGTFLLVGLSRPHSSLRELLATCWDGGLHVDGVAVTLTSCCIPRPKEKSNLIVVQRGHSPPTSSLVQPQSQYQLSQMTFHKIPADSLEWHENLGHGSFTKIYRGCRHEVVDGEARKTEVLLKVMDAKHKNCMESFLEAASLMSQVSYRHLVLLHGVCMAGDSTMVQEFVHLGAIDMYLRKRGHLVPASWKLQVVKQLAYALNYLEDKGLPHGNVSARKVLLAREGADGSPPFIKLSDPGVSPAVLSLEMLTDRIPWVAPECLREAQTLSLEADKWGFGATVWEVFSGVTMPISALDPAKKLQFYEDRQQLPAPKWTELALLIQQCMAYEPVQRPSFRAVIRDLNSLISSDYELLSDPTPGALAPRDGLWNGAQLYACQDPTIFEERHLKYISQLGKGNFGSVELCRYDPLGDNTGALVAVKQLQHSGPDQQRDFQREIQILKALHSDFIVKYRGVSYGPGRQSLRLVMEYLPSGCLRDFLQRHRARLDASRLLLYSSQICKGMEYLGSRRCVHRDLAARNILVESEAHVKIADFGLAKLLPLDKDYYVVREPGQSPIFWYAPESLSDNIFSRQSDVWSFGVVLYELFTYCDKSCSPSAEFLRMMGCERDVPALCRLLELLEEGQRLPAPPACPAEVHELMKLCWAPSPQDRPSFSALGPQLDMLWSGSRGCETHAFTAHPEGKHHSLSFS

[17] = Terminal half life in Wistar rat at 50 mg/kg, po; format: ADME, organism-based; parameters: dose 50 mg/kg, route oral; conditions: in vivo, read-out: beta t1/2 (converted); in short: as §1
[18] = Plasma protein binding in human at 1000 ng/mL by equilibrium dialysis; format: ADME, cell-free; conditions: read-out: PPB
In short: (§4)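 Equilibrium dialysis of plasma (mouse, rat, dog, monkey, human) spiked to 1000 ng/mL final against PBS, 4 h at 37 °C; buffer side extracted with MTBE in triplicate and analyzed by LC-MS/MS.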

[19] = Plasma protein binding in mouse at 1000 ng/mL by equilibrium dialysis; format: ADME, cell-free; conditions: read-out: PPB (converted); in short: as §4
[20] = Oral bioavailability in beagle dog at 5 mg/kg; format: ADME, organism-based, Canis lupus familiaris; conditions: in vivo; in short: as §2
[21] = Half life in human liver microsomes; format: ADME, Microsome
[22] = Plasma protein binding in monkey at 1000 ng/mL by equilibrium dialysis; format: ADME, cell-free, Macaca mulatta; conditions: rhesus monkey, read-out: PPB (converted); in short: as §4
Cytochrome P450 2C19 = Cytochrome P450 2C19 (Homo sapiens, UniProt P33261); assay: Inhibition of CYP2C19 in human liver microsomes using omeprazole as substrate by LC-MS/MS analysis; format: ADME, Microsome
Sequence of Cytochrome P450 2C19 (P33261 whole entry): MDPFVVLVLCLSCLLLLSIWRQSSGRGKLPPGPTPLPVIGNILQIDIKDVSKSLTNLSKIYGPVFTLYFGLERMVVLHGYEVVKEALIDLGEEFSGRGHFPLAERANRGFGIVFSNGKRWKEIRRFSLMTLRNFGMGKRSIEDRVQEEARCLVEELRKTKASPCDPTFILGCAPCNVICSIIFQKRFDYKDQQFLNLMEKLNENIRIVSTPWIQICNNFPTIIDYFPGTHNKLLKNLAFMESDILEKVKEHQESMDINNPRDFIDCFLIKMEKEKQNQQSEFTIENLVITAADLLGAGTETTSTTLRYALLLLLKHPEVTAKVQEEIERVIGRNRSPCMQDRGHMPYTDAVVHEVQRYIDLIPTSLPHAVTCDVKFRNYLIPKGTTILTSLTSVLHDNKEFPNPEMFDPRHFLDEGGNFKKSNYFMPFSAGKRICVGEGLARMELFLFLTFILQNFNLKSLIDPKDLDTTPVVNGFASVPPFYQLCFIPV

Sequence of Cytochrome P450 2D6 (P10635 whole entry): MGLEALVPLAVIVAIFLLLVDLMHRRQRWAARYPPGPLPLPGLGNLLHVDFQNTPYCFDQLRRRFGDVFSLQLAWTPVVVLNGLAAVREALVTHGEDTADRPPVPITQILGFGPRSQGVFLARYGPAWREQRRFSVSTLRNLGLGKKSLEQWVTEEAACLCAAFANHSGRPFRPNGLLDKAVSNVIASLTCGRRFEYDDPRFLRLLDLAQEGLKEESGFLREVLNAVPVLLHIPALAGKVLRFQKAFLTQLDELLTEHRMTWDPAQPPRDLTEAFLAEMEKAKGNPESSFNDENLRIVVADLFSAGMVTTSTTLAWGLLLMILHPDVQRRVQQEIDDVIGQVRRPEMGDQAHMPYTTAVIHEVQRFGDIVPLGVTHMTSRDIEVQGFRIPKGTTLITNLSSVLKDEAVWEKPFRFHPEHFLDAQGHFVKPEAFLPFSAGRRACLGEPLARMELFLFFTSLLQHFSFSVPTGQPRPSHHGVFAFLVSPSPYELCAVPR
Sequence of Cytochrome P450 2C9 (P11712 whole entry): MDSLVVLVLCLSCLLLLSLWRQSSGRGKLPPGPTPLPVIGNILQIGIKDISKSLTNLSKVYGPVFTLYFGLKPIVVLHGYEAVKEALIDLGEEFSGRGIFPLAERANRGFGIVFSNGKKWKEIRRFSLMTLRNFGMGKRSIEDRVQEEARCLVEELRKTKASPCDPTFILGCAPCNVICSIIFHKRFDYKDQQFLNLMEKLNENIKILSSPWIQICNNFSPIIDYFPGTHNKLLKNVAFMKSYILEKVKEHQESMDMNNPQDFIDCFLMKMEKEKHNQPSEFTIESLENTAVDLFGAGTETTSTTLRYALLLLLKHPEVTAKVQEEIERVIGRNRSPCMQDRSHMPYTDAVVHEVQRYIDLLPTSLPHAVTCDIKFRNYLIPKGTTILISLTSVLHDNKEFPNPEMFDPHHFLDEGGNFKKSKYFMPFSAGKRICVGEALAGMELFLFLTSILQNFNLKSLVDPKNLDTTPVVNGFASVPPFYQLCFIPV
Sequence of Tyrosine-protein kinase JAK1 (P23458 whole entry): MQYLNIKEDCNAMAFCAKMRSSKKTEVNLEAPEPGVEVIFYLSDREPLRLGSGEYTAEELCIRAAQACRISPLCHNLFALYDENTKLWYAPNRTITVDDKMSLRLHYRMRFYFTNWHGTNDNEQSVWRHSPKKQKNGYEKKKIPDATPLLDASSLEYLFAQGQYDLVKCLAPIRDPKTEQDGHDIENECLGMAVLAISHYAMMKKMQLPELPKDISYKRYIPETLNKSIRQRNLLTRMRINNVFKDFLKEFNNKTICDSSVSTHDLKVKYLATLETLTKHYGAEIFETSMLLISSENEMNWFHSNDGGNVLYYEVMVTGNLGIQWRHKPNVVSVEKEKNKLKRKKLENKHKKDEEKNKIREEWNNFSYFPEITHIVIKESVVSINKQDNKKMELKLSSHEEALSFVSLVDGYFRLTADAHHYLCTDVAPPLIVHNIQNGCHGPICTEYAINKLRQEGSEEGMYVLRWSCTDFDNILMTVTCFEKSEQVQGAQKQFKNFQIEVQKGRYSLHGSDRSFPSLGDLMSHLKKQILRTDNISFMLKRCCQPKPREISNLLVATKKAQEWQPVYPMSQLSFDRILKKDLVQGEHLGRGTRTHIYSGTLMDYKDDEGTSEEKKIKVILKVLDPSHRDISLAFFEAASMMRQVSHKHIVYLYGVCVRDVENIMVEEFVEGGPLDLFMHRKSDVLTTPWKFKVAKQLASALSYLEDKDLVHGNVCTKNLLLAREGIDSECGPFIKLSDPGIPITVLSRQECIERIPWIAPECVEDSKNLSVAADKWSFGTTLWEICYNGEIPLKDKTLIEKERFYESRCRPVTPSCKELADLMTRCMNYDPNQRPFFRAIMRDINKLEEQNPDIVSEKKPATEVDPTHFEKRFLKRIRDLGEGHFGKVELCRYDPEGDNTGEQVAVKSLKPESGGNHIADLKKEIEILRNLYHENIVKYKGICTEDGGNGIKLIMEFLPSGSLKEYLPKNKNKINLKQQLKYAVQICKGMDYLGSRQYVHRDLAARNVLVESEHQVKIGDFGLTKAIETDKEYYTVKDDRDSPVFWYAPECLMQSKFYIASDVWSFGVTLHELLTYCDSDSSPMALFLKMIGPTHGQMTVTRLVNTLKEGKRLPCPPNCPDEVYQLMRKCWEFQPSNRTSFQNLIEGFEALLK
Sequence of Cyclin-dependent kinase 9 (P50750 whole entry): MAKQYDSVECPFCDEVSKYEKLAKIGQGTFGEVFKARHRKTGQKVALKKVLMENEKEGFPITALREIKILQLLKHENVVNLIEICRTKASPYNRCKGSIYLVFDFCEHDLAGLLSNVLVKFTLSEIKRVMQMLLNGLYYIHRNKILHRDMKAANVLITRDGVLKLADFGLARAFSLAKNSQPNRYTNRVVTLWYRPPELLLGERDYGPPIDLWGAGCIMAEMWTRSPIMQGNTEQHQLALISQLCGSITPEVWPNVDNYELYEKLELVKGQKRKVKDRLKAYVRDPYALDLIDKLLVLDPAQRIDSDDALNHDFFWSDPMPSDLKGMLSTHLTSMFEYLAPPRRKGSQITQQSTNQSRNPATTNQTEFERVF
Sequence of Tyrosine-protein kinase JAK2 (O60674 whole entry): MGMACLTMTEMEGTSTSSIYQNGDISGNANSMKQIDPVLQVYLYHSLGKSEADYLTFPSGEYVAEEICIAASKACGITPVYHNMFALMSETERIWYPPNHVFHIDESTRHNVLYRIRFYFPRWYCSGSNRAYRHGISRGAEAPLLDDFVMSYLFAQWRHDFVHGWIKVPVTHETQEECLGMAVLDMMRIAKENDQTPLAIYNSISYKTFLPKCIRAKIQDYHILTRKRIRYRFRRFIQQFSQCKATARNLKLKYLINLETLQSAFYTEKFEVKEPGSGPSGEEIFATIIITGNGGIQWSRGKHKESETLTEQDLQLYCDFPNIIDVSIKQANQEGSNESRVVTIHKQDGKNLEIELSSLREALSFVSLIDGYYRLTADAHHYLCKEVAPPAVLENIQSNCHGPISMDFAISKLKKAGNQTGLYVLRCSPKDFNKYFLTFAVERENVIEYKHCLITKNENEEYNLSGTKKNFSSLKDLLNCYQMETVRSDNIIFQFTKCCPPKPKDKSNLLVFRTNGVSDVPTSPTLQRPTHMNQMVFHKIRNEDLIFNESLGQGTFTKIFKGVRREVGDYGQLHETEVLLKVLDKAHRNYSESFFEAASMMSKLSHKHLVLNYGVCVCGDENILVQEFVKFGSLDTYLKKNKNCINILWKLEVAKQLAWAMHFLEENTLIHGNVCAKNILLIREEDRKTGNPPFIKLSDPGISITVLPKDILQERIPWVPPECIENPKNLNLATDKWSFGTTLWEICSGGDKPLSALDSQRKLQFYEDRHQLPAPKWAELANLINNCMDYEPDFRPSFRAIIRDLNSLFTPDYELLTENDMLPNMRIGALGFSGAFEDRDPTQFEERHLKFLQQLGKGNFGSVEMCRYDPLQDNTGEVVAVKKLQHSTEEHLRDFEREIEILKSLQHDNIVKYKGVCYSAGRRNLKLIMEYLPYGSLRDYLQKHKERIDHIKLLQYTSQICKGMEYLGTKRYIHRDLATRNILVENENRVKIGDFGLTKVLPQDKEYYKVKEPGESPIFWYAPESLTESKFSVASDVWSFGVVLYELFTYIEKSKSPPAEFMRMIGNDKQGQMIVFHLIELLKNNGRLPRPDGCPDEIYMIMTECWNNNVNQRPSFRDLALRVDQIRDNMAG

C1=C2COC/C=C/COCc3cc(ccc3OCCN3CCCC3)Nc3nccc(n3)C(=C1)O2 (mixture of isomers) [CT-1578]
Tmax [1]: 2 h
half-life [2]: 1.1 h
Cmax [3]: 231 ng/mL
IC50 [4]: 46 nM
half-life [5]: 1.5 h
IC50 [6]: 2700 nM
IC50 [7]: 36 nM
inhibition in vivo at 105 mg/kg (Mus musculus): 23%
half-life at 5 µM [8]: > 1 h
AUC(0-inf) [9]: 2020 ng·h/mL
GI50 (BaF3): 250 nM
Tmax [10]: 3 h
AUC(0-inf) [11]: 7590 ng·h/mL
half-life at 5 µM [12]: 0.383 h
bioavailability [13]: 6%
IC50 (Cytochrome P450 2D6): > 10000 nM
IC50 (Cytochrome P450 2C9): > 10000 nM
Cmax [14]: 27 ng/mL
AUC(0-inf) [15]: 1500 ng·h/mL
IC50 [16]: 4300 nM
half-life [17]: 3.6 h
fraction unbound at 1000 ng/mL [18]: 0.01
fraction unbound at 1000 ng/mL [19]: 0.127
bioavailability [20]: 6%
half-life [21]: > 1 h
fraction unbound at 1000 ng/mL [22]: 0.013
IC50 (Cytochrome P450 2C19): 1400 nM
